Reference: paper PMC8278208 (Toxicology Reports, 2021)
Blank lines part the entries; values can stand above or below the molecule they belong to.

Assays:
[1] = system: doxorubicin-resistant K562/Dox (P-glycoprotein-overexpression) leukemia cells; test: Cell viability, resazurin assay, K562/Dox; format: cell-based, human; settings: K562/Dox, 48, 72, and 96 h
Method in brief: (§1)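 Cells seeded at 5×10^4 cells mL⁻¹ and exposed to a range of test compound concentrations for 48, 72 and 96 h. Resazurin solution (0.1 mg mL⁻¹) was then added, followed by a further 4 h incubation. Fluorescence was read at ex 570/em 590 nm. % viability = (F treated/F untreated control) × 100. Three independent experiments, mean ± S.E.; Student's t-test versus untreated control, p<0.05.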

[2] = Cell viability, resazurin assay, K562/Dox; format: cell-based, human; settings: human
Method in brief: as §1

[3] = Cell viability, resazurin assay, K562; format: cell-based, human; settings: human, K562 cells (doxorubicin-sensitive leukemia)
Method in brief: as §1

[4] = system: doxorubicin-sensitive K562 leukemia cells; test: Cell viability, resazurin assay, K562; format: cell-based, human; settings: for cell viability percentage vs control group: K562, 48, 72, and 96 h
Method in brief: as §1

K562 cancer cells = test: Cell morphological observation by light microscope, K562; format: cell-based, human; settings: high concentrations (10 mM shown at 72 h), also at 48 and 96 h
[5] = target: human serum albumin (HSA) (Homo sapiens, UniProt P02768); test: Fluorescence quenching of HSA by 4-HBA or VA; format: binding; settings: for fluorescence quenching mechanism: from temperature dependence of Ksv and Kq; for quenching rate constant Kq ± SE: τ0 5 ns; for enthalpy change ΔH / entropy change ΔS: from Kb at 298 and 310 K
Method in brief: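 HSA (1 μM) in PBS was titrated with test compound to final 0–10,000 μM. Intrinsic fluorescence was recorded at ex 280 nm, em 290–500 nm, slits 5 nm, 1.0 cm cell, at 298 and 310 K and pH 6, 7.4 and 8. Intensity at 342 nm was fitted by Stern–Volmer (τ0 5 ns) for KSV/Kq and by double-log plot for Kb and n. ΔH, ΔS and ΔG were derived from these fits.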

[6] = 0.01, 0.05, 0.1, 0.5, 1, and 5 mM
[7] = 298 and 310 K, pHs 7.4, 6.0 and 8.0

human serum albumin (HSA), sequence (P02768 25-609): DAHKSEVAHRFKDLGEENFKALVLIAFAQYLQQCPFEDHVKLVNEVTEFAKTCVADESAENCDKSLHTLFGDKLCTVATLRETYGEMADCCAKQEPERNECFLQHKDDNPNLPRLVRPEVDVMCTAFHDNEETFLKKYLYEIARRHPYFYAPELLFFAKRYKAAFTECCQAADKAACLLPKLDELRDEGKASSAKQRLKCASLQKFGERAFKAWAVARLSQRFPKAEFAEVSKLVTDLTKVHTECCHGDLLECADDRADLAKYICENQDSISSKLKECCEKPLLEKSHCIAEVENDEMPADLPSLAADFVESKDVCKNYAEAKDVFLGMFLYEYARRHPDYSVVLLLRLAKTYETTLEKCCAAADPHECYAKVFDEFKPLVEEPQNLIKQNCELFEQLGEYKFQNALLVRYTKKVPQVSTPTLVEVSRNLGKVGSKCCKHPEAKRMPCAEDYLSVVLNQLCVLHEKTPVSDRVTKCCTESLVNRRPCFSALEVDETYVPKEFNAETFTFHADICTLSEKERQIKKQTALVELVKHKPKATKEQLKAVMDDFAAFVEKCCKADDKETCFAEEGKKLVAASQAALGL

- concentrations at which fluorescence intensity of HSA decreased [5, 7]: 5–10,000 μM
- concentrations at which fluorescence intensity of HSA decreased ([5]; PBS pH 7.4, 298 K, 1 μM HSA): 5–10,000 μM
- fluorescence quenching mechanism [5]: static quenching mechanism
- Gibbs binding free energy change ΔG ([5]; pH 6.0, 298 K): -4.178 kcal/mol
- Stern-Volmer quenching constant KSV ± SE ([5]; pH 6.0, 298 K): 4.4982 ± 2.10 × 10^3 L mole^−1
- number of binding site n ± SE ([5]; pH 6.0, 298 K): 0.8623 ± 0.05
- quenching rate constant Kq ± SE ([5]; pH 6.0, 298 K): 0.8996 ± 0.42 × 10^12 L. mole^−1 s^−1
- Gibbs binding free energy change ΔG ([5]; pH 6.0, 310 K): -3.769 kcal/mol
- Stern-Volmer quenching constant KSV ± SE ([5]; pH 6.0, 310 K): 4.2857 ± 0.93 × 10^3 L mole^−1
- number of binding site n ± SE ([5]; pH 6.0, 310 K): 0.9016 ± 0.06
- quenching rate constant Kq ± SE ([5]; pH 6.0, 310 K): 0.8572 ± 0.19 × 10^12 L. mole^−1 s^−1
- enthalpy change ΔH ([5]; pH 6.0): -14.3 kcal/mol
- entropy change ΔS ([5]; pH 6.0): −142.12 J. mol^−1 K^−1
- Gibbs binding free energy change ΔG ([5]; pH 7.4, 298 K): -2.753 kcal/mol
- Stern-Volmer quenching constant KSV ± SE ([5]; pH 7.4, 298 K): 3.0657 ± 1.18 × 10^3 L mole^−1
- number of binding site n ± SE ([5]; pH 7.4, 298 K): 0.6130 ± 0.05
- quenching rate constant Kq ± SE ([5]; pH 7.4, 298 K): 0.6131 ± 0.24 × 10^12 L. mole^−1 s^−1
- Gibbs binding free energy change ΔG ([5]; pH 7.4, 310 K): -2.36 kcal/mol
- Stern-Volmer quenching constant KSV ± SE ([5]; pH 7.4, 310 K): 2.7164 ± 0.27 × 10^3 L mole^−1
- number of binding site n ± SE ([5]; pH 7.4, 310 K): 0.7235 ± 0.05
- quenching rate constant Kq ± SE ([5]; pH 7.4, 310 K): 0.5433 ± 0.05 × 10^12 L. mole^−1 s^−1
- enthalpy change ΔH ([5]; pH 7.4): -12.42 kcal/mol
- entropy change ΔS ([5]; pH 7.4): −135.72 J. mol^−1 K^−1
- Gibbs binding free energy change ΔG ([5]; pH 8.0, 298 K): -3.623 kcal/mol
- Stern-Volmer quenching constant KSV ± SE ([5]; pH 8.0, 298 K): 1.8046 ± 0.51 × 10^3 L mole^−1
- number of binding site n ± SE ([5]; pH 8.0, 298 K): 0.8005 ± 0.11
- quenching rate constant Kq ± SE ([5]; pH 8.0, 298 K): 0.3609 ± 0.10 × 10^12 L. mole^−1 s^−1
- Gibbs binding free energy change ΔG ([5]; pH 8.0, 310 K): -3.382 kcal/mol
- Stern-Volmer quenching constant KSV ± SE ([5]; pH 8.0, 310 K): 1.4572 ± 0.25 × 10^3 L mole^−1
- number of binding site n ± SE ([5]; pH 8.0, 310 K): 1.0784 ± 0.29
- quenching rate constant Kq ± SE ([5]; pH 8.0, 310 K): 0.2914 ± 0.05 × 10^12 L. mole^−1 s^−1
- enthalpy change ΔH ([5]; pH 8.0): -9.661 kcal/mol
- entropy change ΔS ([5]; pH 8.0): −84.76 J. mol^−1 K^−1
SMILES: O=C(O)c1ccc(O)cc1 [4-HBA, 4-Hydroxybenzoic acid]
- cell viability percentage vs control group [1, 6]: did not significantly change
- viability at 48 h, 10 mM [2]: 75.4 ± 8.61%
- viability at 72 h, 10 mM [2]: 70.4 ± 5.21%
- viability at 96 h, 10 mM [2]: 66.3 ± 7.67%
- viability at 72 h, 10 mM [3]: 90.3 ± 0.96%
- viability at 96 h, 10 mM [3]: 87.6 ± 1.01%
- cell viability percentage ([4]; K562, 10 mM, 48 h): did not significantly change
- cell viability percentage vs control group [4, 6]: did not significantly change
- morphological changes in treated cells (K562 cancer cells): rough cells, shrinking cells, irregular shape cells, and membrane blebbing

- concentrations at which fluorescence intensity of HSA decreased [5, 7]: 2,000 to 10,000 μM
- concentrations at which fluorescence intensity of HSA decreased ([5]; PBS pH 7.4, 298 K, 1 μM HSA): 2,000 to 10,000 μM
- fluorescence quenching mechanism [5]: dynamic quenching mechanism
- Gibbs binding free energy change ΔG ([5]; pH 6.0, 298 K): -3.411 kcal/mol
- Stern-Volmer quenching constant KSV ± SE ([5]; pH 6.0, 298 K): 1.2621 ± 0.19 × 10^3 L mole^−1
- number of binding site n ± SE ([5]; pH 6.0, 298 K): 0.7071 ± 0.08
- quenching rate constant Kq ± SE ([5]; pH 6.0, 298 K): 0.2524 ± 0.04 × 10^12 L. mole^−1 s^−1
- Gibbs binding free energy change ΔG ([5]; pH 6.0, 310 K): -3.109 kcal/mol
- Stern-Volmer quenching constant KSV ± SE ([5]; pH 6.0, 310 K): 1.4092 ± 0.09 × 10^3 L mole^−1
- number of binding site n ± SE ([5]; pH 6.0, 310 K): 0.6174 ± 0.08
- quenching rate constant Kq ± SE ([5]; pH 6.0, 310 K): 0.2818 ± 0.02 × 10^12 L. mole^−1 s^−1
- enthalpy change ΔH ([5]; pH 6.0): -10.9 kcal/mol
- entropy change ΔS ([5]; pH 6.0): −105.08 J. mol^−1 K^−1
- Gibbs binding free energy change ΔG ([5]; pH 7.4, 298 K): -2.737 kcal/mol
- Stern-Volmer quenching constant KSV ± SE ([5]; pH 7.4, 298 K): 0.7564 ± 0.03 × 10^3 L mole^−1
- number of binding site n ± SE ([5]; pH 7.4, 298 K): 0.5786 ± 0.03
- quenching rate constant Kq ± SE ([5]; pH 7.4, 298 K): 0.1513 ± 0.01 × 10^12 L. mole^−1 s^−1
- Gibbs binding free energy change ΔG ([5]; pH 7.4, 310 K): -2.35 kcal/mol
- Stern-Volmer quenching constant KSV ± SE ([5]; pH 7.4, 310 K): 0.8312 ± 0.09 × 10^3 L mole^−1
- number of binding site n ± SE ([5]; pH 7.4, 310 K): 0.3816 ± 0.09
- quenching rate constant Kq ± SE ([5]; pH 7.4, 310 K): 0.1662 ± 0.02 × 10^12 L. mole^−1 s^−1
- enthalpy change ΔH ([5]; pH 7.4): -12.45 kcal/mol
- entropy change ΔS ([5]; pH 7.4): −136.42 J. mol^−1 K^−1
- Gibbs binding free energy change ΔG ([5]; pH 8.0, 298 K): -3.069 kcal/mol
- Stern-Volmer quenching constant KSV ± SE ([5]; pH 8.0, 298 K): 0.7592 ± 0.06 × 10^3 L mole^−1
- number of binding site n ± SE ([5]; pH 8.0, 298 K): 0.6340 ± 0.04
- quenching rate constant Kq ± SE ([5]; pH 8.0, 298 K): 0.1518 ± 0.01 × 10^12 L. mole^−1 s^−1
- Gibbs binding free energy change ΔG ([5]; pH 8.0, 310 K): -2.99 kcal/mol
- Stern-Volmer quenching constant KSV ± SE ([5]; pH 8.0, 310 K): 1.0384 ± 0.07 × 10^3 L mole^−1
- number of binding site n ± SE ([5]; pH 8.0, 310 K): 0.5257 ± 0.08
- quenching rate constant Kq ± SE ([5]; pH 8.0, 310 K): 0.2077 ± 0.01 × 10^12 L. mole^−1 s^−1
- enthalpy change ΔH ([5]; pH 8.0): -5.062 kcal/mol
- entropy change ΔS ([5]; pH 8.0): −27.97 J. mol^−1 K^−1
SMILES: COc1cc(C(=O)O)ccc1O [VA, 4-hydroxy-3-methoxybenzoic acid]
- cell viability percentage vs control group ([1]; 0.01, 0.05, 0.1, 0.5, and 1 mM): did not significantly change
- viability at 48 h, 5 mM [2]: 75.3 ± 6.23%
- viability at 48 h, 10 mM [2]: 53.5 ± 10.7%
- viability at 72 h, 5 mM [2]: 70.7 ± 11.1%
- viability at 72 h, 10 mM [2]: 41 ± 5.78%
- viability at 96 h, 5 mM [2]: 65.5 ± 2.36%
- viability at 96 h, 10 mM [2]: 35.9 ± 3.61%
- viability at 48 h, 5 mM [3]: 79.8 ± 3.98%
- viability at 48 h, 10 mM [3]: 70.6 ± 2.93%
- viability at 72 h, 5 mM [3]: 81.3 ± 6.51%
- viability at 72 h, 10 mM [3]: 58 ± 5.46%
- viability at 96 h, 5 mM [3]: 82.9 ± 5.89%
- viability at 96 h, 10 mM [3]: 56.7 ± 18.2%
- cell viability percentage vs control group ([4]; 0.01, 0.05, 0.1, 0.5, and 1 mM): did not significantly change
- morphological changes in treated cells (K562 cancer cells): rough cells, shrinking cells, irregular shape cells, and membrane blebbing
